Calls of active or inactive are those of the source. The calls are words filed in the database; no cut-off is given here.
Key:
[1] = target: T1, Prostaglandin G/H synthase 1 (Ovis aries) (UniProt P05979); assay: Inhibition of ovine COX1 at 100 uM
T1 sequence (whole entry): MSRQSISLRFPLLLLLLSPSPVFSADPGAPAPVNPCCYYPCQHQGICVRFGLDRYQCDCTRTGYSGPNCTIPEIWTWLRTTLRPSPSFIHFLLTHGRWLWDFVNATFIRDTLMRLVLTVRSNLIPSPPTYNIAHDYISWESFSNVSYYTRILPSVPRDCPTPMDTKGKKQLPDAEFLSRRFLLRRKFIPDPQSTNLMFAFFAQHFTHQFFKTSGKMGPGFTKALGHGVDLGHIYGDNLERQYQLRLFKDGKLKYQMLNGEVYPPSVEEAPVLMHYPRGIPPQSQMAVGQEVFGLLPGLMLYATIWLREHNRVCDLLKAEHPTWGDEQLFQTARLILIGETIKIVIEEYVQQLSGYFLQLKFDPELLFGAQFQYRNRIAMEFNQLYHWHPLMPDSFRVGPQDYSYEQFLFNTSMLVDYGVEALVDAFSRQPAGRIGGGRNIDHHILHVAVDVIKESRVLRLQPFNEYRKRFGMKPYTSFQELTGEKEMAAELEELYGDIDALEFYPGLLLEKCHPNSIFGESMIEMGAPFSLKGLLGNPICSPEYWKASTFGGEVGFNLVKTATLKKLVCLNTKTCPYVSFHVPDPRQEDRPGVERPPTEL
Method in brief: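 Colorimetric ovine COX inhibitor screening kit, run per the supplier's protocol. […] Each experiment was run at least twice and the mean was reported.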

[2] = target: T2, Prostaglandin G/H synthase 1 (Ovis aries, UniProt P05979); assay: Inhibition of ovine COX1
T2 sequence (P05979 whole entry): T1 sequence (whole entry)
Method in brief: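 Colorimetric ovine COX inhibitor screening kit, run per the supplier's protocol. Each experiment was run at least twice and the mean was reported.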

Rattus norvegicus [3] = assay: Effect on gastric damage in rat assessed as induction of gastric ulcer at 30 mg/kg, po after 5 hrs; format: functional, organism-based; design: dose 30 mg/kg; details: Stomach
Method in brief: (§1)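 Male rats, 170–200 g, given a single oral dose in 0.5% CMC vehicle (n = 3–5 per group). Ulcer lengths were measured in millimetres and summed to give an overall gastric damage score per rat. Data are means with SEM.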

Rattus norvegicus [4] = assay: Effect on gastric damage in rat assessed as induction of gastric ulcer at 10 mg/kg, po after 5 hrs; format: functional, organism-based; design: dose 10 mg/kg; details: Stomach; method in brief: as §1

Nc1ccc(S(=O)(=O)Nc2ccc(Cl)cc2)cc1
inhibition [1]: 70%
IC50 [2]: 12 µM

Cc1ccccc1NS(=O)(=O)c1ccc([N+](=O)[O-])cc1
inhibition [1]: 0%

CS(=O)(=O)Nc1ccc(S(=O)(=O)Nc2ccc(Cl)cc2)cc1
inhibition [1]: 11%

Cc1cc(N)ccc1N(C)S(=O)(=O)c1ccc(Cl)cc1
inhibition [1]: 77%
IC50 [2]: 26 µM

Cc1cccc(NS(=O)(=O)c2ccc(NS(C)(=O)=O)cc2)c1
inhibition [1]: 3%

Cc1cc(N)ccc1NS(=O)(=O)c1ccc(Cl)cc1
inhibition [1]: 7%

Cc1ccc(NS(=O)(=O)c2ccc(NS(C)(=O)=O)cc2)cc1
inhibition [1]: 12%

Cc1cccc(NS(=O)(=O)c2ccc([N+](=O)[O-])cc2)c1
inhibition [1]: 3%

Cc1cccc(NS(=O)(=O)c2ccc(N)cc2)c1
inhibition [1]: 8%

Cc1ccc(NS(=O)(=O)c2ccc([N+](=O)[O-])cc2)cc1
inhibition [1]: 44%

Cc1ccccc1NS(=O)(=O)c1ccc(NS(C)(=O)=O)cc1
inhibition [1]: 0%

Nc1ccc(S(=O)(=O)Nc2ccc(C(F)(F)F)cc2)cc1
inhibition [1]: 14%

Nc1ccc(S(=O)(=O)Nc2cccc(Cl)c2)cc1
inhibition [1]: 18%

Nc1ccc(S(=O)(=O)Nc2ccc(F)cc2)cc1
inhibition [1]: 15%

COc1cc(N)ccc1N(C)S(=O)(=O)c1ccc(Cl)cc1
inhibition [1]: 73%
IC50 [2]: 20 µM

O=[N+]([O-])c1ccc(S(=O)(=O)Nc2ccc(C(F)(F)F)cc2)cc1
inhibition [1]: 1%

Cc1cc(C)cc(NS(=O)(=O)c2ccc(N)cc2)c1
inhibition [1]: 13%

O=C(O)c1ccc(S(=O)(=O)Nc2ccc(C(F)(F)F)cc2)cc1
inhibition [1]: 0%

CC(=O)Oc1ccccc1C(=O)O
Activity (Rattus norvegicus [3]): Active

CN(c1ccc(I)cc1)S(=O)(=O)c1ccc(N)cc1
inhibition [1]: 18%

COc1cc(N)ccc1NS(=O)(=O)c1ccc(Cl)cc1
inhibition [1]: 1%

CN(c1ccc(Cl)cc1)S(=O)(=O)c1ccc(N)cc1
inhibition [1]: 78%
IC50 [2]: 3.2 µM

CS(=O)(=O)Nc1ccc(S(=O)(=O)Nc2ccc(C(F)(F)F)cc2)cc1
inhibition [1]: 8%

O=[N+]([O-])c1ccc(S(=O)(=O)Nc2cc(C(F)(F)F)cc(C(F)(F)F)c2)cc1
inhibition [1]: 19%

O=C(O)c1ccc(S(=O)(=O)Nc2cc(C(F)(F)F)cc(C(F)(F)F)c2)cc1
inhibition [1]: 25%

Cc1cc(C)cc(NS(=O)(=O)c2ccc(NS(C)(=O)=O)cc2)c1
inhibition [1]: 0%

O=[N+]([O-])c1ccc(S(=O)(=O)Nc2ccc(Cl)cc2)cc1
inhibition [1]: 6%

Nc1ccc(S(=O)(=O)Nc2ccccc2Cl)cc1
inhibition [1]: 53%

COc1ccc(NS(=O)(=O)c2ccc([N+](=O)[O-])cc2)cc1
inhibition [1]: 0%

CN(c1ccc(Br)cc1)S(=O)(=O)c1ccc(N)cc1
inhibition [1]: 21%

Cc1ccc(NS(=O)(=O)c2ccc(N)cc2)cc1
inhibition [1]: 52%

O=C(O)c1ccc(S(=O)(=O)Nc2ccccc2)cc1
inhibition [1]: 11%

Cc1cccc(NS(=O)(=O)c2ccc(C(=O)O)cc2)c1
inhibition [1]: 0%

CCCN(c1ccc(Cl)cc1)S(=O)(=O)c1ccc(N)cc1
inhibition [1]: 0%

CN(c1ccc(N)cc1)S(=O)(=O)c1ccc(Cl)cc1
inhibition [1]: 68%
IC50 [2]: 9.2 µM

COc1ccc2c(c1)c(CC(=O)O)c(C)n2C(=O)c1ccc(Cl)cc1
Activity (Rattus norvegicus [4]): Active

Cc1ccccc1NS(=O)(=O)c1ccc(N)cc1
inhibition [1]: 5%

Cc1ccccc1NS(=O)(=O)c1ccc(C(=O)O)cc1
inhibition [1]: 21%

COc1ccc(NS(=O)(=O)c2ccc(NS(C)(=O)=O)cc2)cc1
inhibition [1]: 8%

CS(=O)(=O)Nc1ccc(S(=O)(=O)Nc2cc(C(F)(F)F)cc(C(F)(F)F)c2)cc1
inhibition [1]: 0%

Nc1ccc(S(=O)(=O)Nc2cc(C(F)(F)F)cc(C(F)(F)F)c2)cc1
inhibition [1]: 30%

CN(c1ccc(C(F)(F)F)cc1)S(=O)(=O)c1ccc(N)cc1
inhibition [1]: 9%

Nc1ccc(S(=O)(=O)Nc2ccc(Br)cc2)cc1
inhibition [1]: 23%

CN(c1ccc(F)cc1)S(=O)(=O)c1ccc(N)cc1
inhibition [1]: 0%

COc1ccc(N(C)S(=O)(=O)c2ccc(N)cc2)cc1
inhibition [1]: 6%

O=[N+]([O-])c1ccc(S(=O)(=O)Nc2ccccc2)cc1
inhibition [1]: 0%

Nc1ccc(S(=O)(=O)Nc2ccccc2)cc1
inhibition [1]: 0%

Nc1ccc(NS(=O)(=O)c2ccc(Cl)cc2)c(C(F)(F)F)c1
inhibition [1]: 7%

CN(c1ccccc1)S(=O)(=O)c1ccc(N)cc1
inhibition [1]: 48%

Nc1ccc(NS(=O)(=O)c2ccc(Cl)cc2)cc1
inhibition [1]: 3%

Cc1cc(C)cc(NS(=O)(=O)c2ccc([N+](=O)[O-])cc2)c1
inhibition [1]: 0%

COc1ccc(NS(=O)(=O)c2ccc(C(=O)O)cc2)cc1
inhibition [1]: 3%

Cc1ccc(N(C)S(=O)(=O)c2ccc(N)cc2)cc1
inhibition [1]: 21%

CN(c1ccc(Cl)cc1)S(=O)(=O)c1cccc(N)c1
inhibition [1]: 39%

Nc1ccc(S(=O)(=O)Nc2ccc(Cl)cc2Cl)cc1
inhibition [1]: 6%

CS(=O)(=O)Nc1ccc(S(=O)(=O)Nc2ccccc2)cc1
inhibition [1]: 0%

Nc1ccc(S(=O)(=O)Nc2ccc(I)cc2)cc1
inhibition [1]: 18%

CCN(c1ccc(Cl)cc1)S(=O)(=O)c1ccc(N)cc1
inhibition [1]: 10%
